Key:
[1] = test system: HepG2; experiment: Growth inhibition of human HepG2 cells assessed as inhibition of cell proliferation after 24 hrs by MTT assay; type: functional; details: HepG2, 24 h
In short: (§1)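 Cells seeded at (1–5) × 10^3 per well and grown 12 h at 37 °C. Compounds added at increasing concentrations in medium with 10% FBS for 24 h. MTT dye then added, followed by 3–4 h at 37 °C. Medium discarded, formazan dissolved in DMSO and plate read. GI50 calculated relative to DMSO-treated control wells.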

[2] = molecular target: Tubulin (Bos taurus, UniProt Q6B856+Q862F3); experiment: Inhibition of bovine brain tubulin polymerization extent after 20 mins by turbidimetrically
Chain of Tubulin (Q6B856 whole entry): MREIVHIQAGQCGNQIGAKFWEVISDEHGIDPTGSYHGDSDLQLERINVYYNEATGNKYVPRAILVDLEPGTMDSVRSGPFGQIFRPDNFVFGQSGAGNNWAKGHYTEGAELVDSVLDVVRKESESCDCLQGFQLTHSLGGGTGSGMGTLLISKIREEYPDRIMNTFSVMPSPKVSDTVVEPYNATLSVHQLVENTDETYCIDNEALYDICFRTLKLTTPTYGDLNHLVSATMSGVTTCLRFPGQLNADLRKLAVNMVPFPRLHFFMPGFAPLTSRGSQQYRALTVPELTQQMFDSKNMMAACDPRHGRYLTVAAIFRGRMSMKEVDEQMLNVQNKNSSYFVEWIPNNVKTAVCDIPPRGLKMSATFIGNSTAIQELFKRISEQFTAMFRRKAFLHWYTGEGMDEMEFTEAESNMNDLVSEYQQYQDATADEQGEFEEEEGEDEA
Chain of Tubulin (Q862F3 whole entry): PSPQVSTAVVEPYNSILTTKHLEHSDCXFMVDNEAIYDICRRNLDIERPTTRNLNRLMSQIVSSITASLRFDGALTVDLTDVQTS

[3] = test system: MCF7; experiment: Growth inhibition of human MCF7 cells assessed as inhibition of cell proliferation after 24 hrs by MTT assay; type: functional; details: MCF7, 24 h; in short: as §1
[4] = test system: A549; experiment: Growth inhibition of human A549 cells assessed as inhibition of cell proliferation after 24 hrs by MTT assay; type: functional; details: A549, 24 h; in short: as §1
[5] = molecular target: Tubulin (Bos taurus) (UniProt Q6B856+Q862F3); details: at 5 µM

SMILES | GI50 [1] | IC50 [2] | GI50 [3] | GI50 [4] | inhibition [5]
Cn1cc(-c2nc3ccccc3n2C(=O)c2cccc(Br)c2)c2ccccc21 | 61.4 µM | 35.2 µM | 63.4 µM | 34.2 µM | 52%
Cn1cc(-c2nc3ccccc3n2C(=O)c2ccccc2)c2ccccc21 | 42.3 µM | 23.8 µM | 43.7 µM | 19.6 µM | 61%
COc1ccc(C(=O)n2c(-c3cn(C)c4ccc(Br)cc34)nc3ccccc32)cc1 | 18.9 µM | 6.3 µM | 19.2 µM | 11.3 µM | 75%
Cn1cc(-c2nc3ccccc3n2C(=O)c2ccccc2Br)c2cc(Br)ccc21 | 72.1 µM | 45.6 µM | 73.6 µM | 46.7 µM | 48%
COc1ccc(C(=O)n2c(-c3cn(C)c4ccccc34)nc3ccccc32)cc1 | 15.2 µM | 4.6 µM | 16.3 µM | 10.4 µM | 80%
Cn1cc(-c2nc3ccccc3n2C(=O)c2ccccc2Br)c2ccccc21 | 68.2 µM | 42.9 µM | 70.1 µM | 43.2 µM | 50%
COc1ccc(C(=O)n2c(-c3cn(C)c4ccc(Br)cc34)nc3ccccc32)cc1OC | 9.7 µM | 2.4 µM | 11.3 µM | 3.4 µM | 85%
COc1ccc2c(c1)c(-c1nc3ccccc3n1C(=O)c1ccccc1Br)cn2C | 54.2 µM | 32.3 µM | 55.8 µM | 29.5 µM | 55%
COc1cccc(C(=O)n2c(-c3cn(C)c4ccc(OC)cc34)nc3ccccc32)c1 | 11.7 µM | 3.3 µM | 14.6 µM | 4.6 µM | 84%
COc1ccc(C(=O)n2c(-c3cn(C)c4ccc(OC)cc34)nc3ccccc32)cc1 | 12.8 µM | 3.5 µM | 14.8 µM | 4.9 µM | 82%
COc1cc2c(c(OC)c1OC)-c1ccc(OC)c(=O)cc1[C@@H](NC(C)=O)CC2 [COLCHICINE] | 10.5 µM |  | 13.5 µM | 4.4 µM | 
COc1ccccc1C(=O)n1c(-c2cn(C)c3ccccc23)nc2ccccc21 | 31.8 µM | 15.9 µM | 32.1 µM | 12.3 µM | 70%
COc1cccc(C(=O)n2c(-c3cn(C)c4ccccc34)nc3ccccc32)c1 | 13.6 µM | 4.4 µM | 15.7 µM | 10.2 µM | 81%

— ChEMBL document CHEMBL3588853, “Synthesis, biological evaluation, and molecular docking studies of novel 1-benzene acyl-2-(1-methylindol-3-yl)-benzimidazole derivatives as potential tubulin polymerization inhibitors” (Eur J Med Chem, 2015)
